Screening results: PubChem, The Scripps Research Institute Molecular Screening Center
An excerpt weighted towards active compounds, which were near 4.6% of everything screened.
OX1R antag-1 = OX1R (HCRTR1) antagonists, primary screen, fluorescence, CHO/OX1R cells, Fluo-8 calcium, orexin A; Orexin/Hypocretin receptor type 1 (Homo sapiens), O43613; Fluo-8 calcium fluorescence; inhibition, % at 5 µM; hit rate 0.43% among 330,000; AID 434989, 2010;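 active means inhibition above its plate's threshold, mean inhibition of all tested compounds on the plate plus 3 SD, cut at about 37% in these data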;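 further: 0% = orexin A challenge wells and 100% = SB-334867-A antagonist wells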
TAAR1 antag = human TAAR1 antagonists, primary screen, Fluo-8 calcium fluorescence, CHO RD-HGA16 cells. antagonist. inhibition, % at 3 µM. hit rate 1.5% among 360,000. AID 624466, 2012;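 active means inhibition above a per-plate cutoff, the mean inhibition of test compounds on that plate plus 3 SD, cut at about 49% in these data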;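 further: 0% = DMSO plus EC80 beta-PEA response and 100% = DMSO alone without agonist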
Target sequence (Q96RJ0 whole entry, looked up): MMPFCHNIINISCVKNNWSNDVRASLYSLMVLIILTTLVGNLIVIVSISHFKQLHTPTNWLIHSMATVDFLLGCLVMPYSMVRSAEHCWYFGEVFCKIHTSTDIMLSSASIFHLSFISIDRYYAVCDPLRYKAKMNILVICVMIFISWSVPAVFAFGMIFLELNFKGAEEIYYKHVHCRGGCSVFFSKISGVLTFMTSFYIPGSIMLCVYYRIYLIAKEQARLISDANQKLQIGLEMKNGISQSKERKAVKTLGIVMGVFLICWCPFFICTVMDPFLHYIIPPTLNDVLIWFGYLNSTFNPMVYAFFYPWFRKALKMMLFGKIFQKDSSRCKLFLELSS
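System: CHO RD-HGA16 cells bearing hTAAR1. Reagent: EC80 β-phenethylamine stimulus. Schedule: seeding 17-24 h prior, 75-min 37 °C, 30-min RT dye loading. Signal: Fluo-8 intracellular calcium dye fluorescence, real-time kinetic reads. Read-out: % inhibition from peak post-agonist over basal fluorescence ratio. Benchmarks: vehicle wells and EC80 agonist wells. Replicates: n of 1.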
OX1R antag-2 = antagonists of human orexin 1 receptor (OX1R); inhibition, % at 6.6 µM; OX1R-expressing cells, FRET antagonist read-out; hit rate 1.8% among 330,000; Orexin/Hypocretin receptor type 1 (Homo sapiens), O43613; in the data active means inhibition mostly above about 38%, no sharp cut-off; inactive means mostly below about 40%;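 further: 0% = agonist challenge alone and 100% = reference antagonist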
GPR7 antagonist = GPR7 receptor antagonists, primary screen, cell-based, fluorescence, single concentration; Neuropeptides B/W receptor type 1 (Homo sapiens), P48145; GPR7-expressing cells, fluorescence antagonist assay; inhibition, % at 4.4 µM; hit rate 1.1% among 290,000; in the data active means inhibition above about 16%, passing the limit was not always enough;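 further: cells stimulated with the agonist NPW; 0% = agonist with vehicle and 100% = vehicle without agonist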
Target sequence (P48145 whole entry, looked up): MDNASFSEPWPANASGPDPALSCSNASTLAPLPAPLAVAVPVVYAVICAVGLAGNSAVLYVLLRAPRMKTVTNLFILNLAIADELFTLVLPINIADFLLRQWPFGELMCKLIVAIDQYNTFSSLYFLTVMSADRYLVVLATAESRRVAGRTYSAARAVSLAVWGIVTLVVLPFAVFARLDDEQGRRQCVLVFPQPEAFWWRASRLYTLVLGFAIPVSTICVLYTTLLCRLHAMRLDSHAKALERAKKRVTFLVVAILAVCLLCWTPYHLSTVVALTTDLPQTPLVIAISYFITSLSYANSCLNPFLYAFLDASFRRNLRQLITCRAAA
CHO parental Ca = ATP-evoked calcium signal inhibitors, parental CHO, primary screen, counter-screen for OX1R antagonist project, cell-based, fluorescence, Fluo-8 calcium dye | parental CHO-K1, ATP-induced calcium, Fluo-8 fluorescence | inhibition, % at 5.6 µM | hit rate 0.63% among 330,000;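 active means inhibition above that plate's mean sample inhibition plus 3 SD, cut at about 26% in these data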;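 further: 0% = ATP-challenged DMSO wells and 100% = DMSO wells without ATP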
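Assay system – parental CHO cells · Reagent – ATP stimulus · Detection – intracellular calcium via Fluo-8 no-wash fluorescent dye · Evaluation – percent inhibition of ATP-evoked calcium rise, normalized to controls · Controls – ATP wells versus no-ATP DMSO wells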
TAAR1 agonist = human TAAR1 agonists, primary screen, Fluo-8 calcium fluorescence, CHO RD-HGA16 cells; Trace amine-associated receptor 1 (Homo sapiens), Q96RJ0; vehicle wells 0%, saturating PEA agonist 100%; activation, % at 3 µM; hit rate 0.99% among 360,000; AID 624467, 2012;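 active means activation above the mean activation of all test compounds in the run plus 3 SD, cut at about 38% in these data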
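Repeats: no replicates (n 1) | Material: CHO-derived RD-HGA16 cells with stable Gα16 and human TAAR1 | Technique: Kinetic Fluo-8 calcium fluorescence | Schedule: 17-24 h seeding, 75 min 37 °C dye, 30 min RT | Evaluation: % activation from peak over basal fluorescence ratio, DMSO-to-PEA scaled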
The depositor's hits bear a star; x = no result shown.

SMILES	OX1R antag-1	TAAR1 antag	OX1R antag-2	GPR7 antagonist	CHO parental Ca	TAAR1 agonist
O=S(=O)(NCc1csc(-c2cccnc2)n1)c1ccc2c(c1)OCCO2	-1	-18	72*	-11	-12	0
O=C(CNC(=O)c1ccco1)OCC(=O)c1ccc([N+](=O)[O-])cc1	-10	-2	41*	-9	-7	-2
O=C(Nc1nc2ccc(S(=O)(=O)N3CCCC3)cc2s1)C1CCCCC1	2	8	8	29	-9	43*
O=C(Nc1cccc(C(F)(F)F)c1)C(SCCO)c1ccccc1 (stereo unspecified)	-11	7	14	-4	-9	6
Cc1cc2c(NCCc3ccccc3)ncnc2s1	49*	19	54*	18	64*	4
C/C(=N/OC(=O)c1ccc(C)cc1)c1ccc(N2C(=O)C3CCCCC3C2=O)cc1 (stereo unspecified)	-29	66*	20	-10	-9	17
CCC1Sc2ccc(S(=O)(=O)Nc3ccc(OC)c(OC)c3)cc2NC1=O (stereo unspecified)	46*	11	24	10	45*	11
c1ccc(CN(Cc2cccs2)C(c2cccs2)c2nnnn2C2CCCC2)cc1 (stereo unspecified)	-26	-1	9	-14	34*	2
C=CCN(C)CC/C=C1\c2ccccc2CSc2ccccc21	-14	10	12	0	-11	26
CCOC(=O)CCCCCC(=O)Nc1ccc2c(c1)C(=O)N([C@H](C)CO)C[C@@H](C)[C@H](CN(C)S(=O)(=O)c1cn(C)cn1)O2	-4	-10	2	x	-2	10
Cc1ccccc1OCC(=O)N(Cc1nc(-c2ccccc2)no1)C(C)C	5	3	62*	-7	25	2
FC(F)(F)c1ccccc1CN1CCN(C2CCCCCC2)CC1	-30	3	10	20*	-15	8
Cc1noc(C)c1-c1ccc(C(=O)NCc2cccnc2)c2occc12	x	2	x	x	x	2
Cc1cccc(N2CCN(C(=O)c3ccc4c(c3)OCCO4)CC2C)c1 (stereo unspecified)	-3	-8	28	-14	-14	0
CC1(C(=O)NS(=O)(=O)c2ccc(Cl)s2)CCN1C(=O)c1ccccc1CCc1ccccc1 (stereo unspecified)	x	0	x	x	x	0
CC(=O)N1CCC(=NNc2ccc(S(N)(=O)=O)cc2[N+](=O)[O-])CC1	2	-4	51	-8	2	0
CC1=C(C(=O)OCC(Cl)(Cl)Cl)N2C(=O)C(NC(=O)Cc3ccccc3)C2SC1 (stereo unspecified)	-2	61*	1	23	-5	25
Cc1ccc(C(=O)Sc2cccccc2=O)cc1	53*	45	8	24	54*	12
COCc1cc(N2CCN(C(=O)OC(C)(C)C)C[C@H]2C)ccc1N1CC[C@@H](O)C1	x	5	x	x	x	2
CCn1c2ccccc2c2cc(NC(=O)CSc3nnc(-c4ccccc4OC)n3N)ccc21	-10	37	56*	-10	-11	6
Cc1ccc(N(CC(O)CON=C2c3ccccc3-c3ccccc32)S(C)(=O)=O)cc1 (stereo unspecified)	33	-11	54*	4	-6	9
C=CCN=C1NC(c2ccccc2)C(C(=O)OC)=C(C)N1Cc1ccccc1C(F)(F)F (stereo unspecified)	x	-21	x	x	x	10
C=CCN1C(=O)c2n[nH]c(COC)c2C1c1ccc(C)cc1 (stereo unspecified)	x	-23	x	x	x	0
Cc1ccc(C)c(N2CCN(C(=O)CCc3nc(-c4ccccc4C)no3)CC2)c1	-8	14	18	x	-32	0
CC(=O)Nc1ccc(Nc2cc(C)nc3c(-c4ccccc4)cnn23)cc1	-15	49*	16	-3	-4	41*
SMILES	OX1R antag-1	TAAR1 antag	OX1R antag-2	GPR7 antagonist	CHO parental Ca	TAAR1 agonist
CN(CC(=O)Nc1cccc(F)c1)C(=O)CN1C(=O)NC2(CCCC2)C1=O	-4	-9	2	x	1	-1
CCOc1cc(CNCCN2CCOCC2)ccc1OCc1ccccc1Cl	-18	-26	9	21	-4	4
COc1cccc(CN(C)C(=O)[C@@H](Cc2ccccc2)NC(=O)[C@H]2O[C@@H](n3ccc(=O)[nH]c3=O)[C@H](O)[C@@H]2O)c1	x	-4	x	x	x	0
O=C(/C=C/c1ccc(OCCCF)cc1)Nc1ccnc(-c2ccncc2)n1	22	16	85*	-19	30	11
O=C(Cc1cccs1)Nc1ccc(F)cc1	13	2	7	2	-1	6
Cn1c(=O)c2cc(NC(=O)Nc3ccccc3)ccc2n1Cc1ccccc1	x	-6	x	x	x	2
O=[N+]([O-])c1ccc(CN2[C@H](COCc3ccccc3)C=CS2(=O)=O)cc1	x	1	x	x	x	1
COc1cccc2[nH]c3c(N4CCc5ccccc5C4)ncnc3c12	-22	x	13	-5	-22	x
COc1ccccc1NS(=O)(=O)c1cccc(NC(=O)CCNC(=O)c2ccccc2OC)c1	35	57*	8	x	-9	10
CCOc1ccc(NC(=O)Nc2ccc3c(c2)N(C)C(=O)CS3)cc1	-13	52*	14	-3	19	13
CN(Cc1ccco1)S(=O)(=O)c1nnc(NC(=O)c2cccc(Cl)c2)s1	-4	-28	28	8	29*	5
C[C@H](NC(=O)c1nc[nH]c1C(=O)NC(c1ccccc1)c1ccccc1)C(=O)OCc1ccccc1	-26	17	21	x	-9	7
CC(=O)Oc1ccccc1/C=C/c1ccc2ccccc2[n+]1C	-5	-7	66*	-3	-15	4
S=C(Nc1ccccc1)N1CCC(C2CCN(C(=S)Nc3ccccc3)CC2)CC1	-17	x	6	19*	-5	x
Cc1ccc(S(=O)(=O)N2CCN(C(=O)CSc3ccc(Cl)cc3)CC2)cc1	-23	13	4	4	-20	1
CN1C(=O)[C@@]2(O[C@H]3C=CC=CN3C3=C2C(=O)CCC3)c2cc([N+](=O)[O-])ccc21	x	1	x	x	x	0
O=C(COc1ccc2ccccc2c1)Nc1ccncc1	53*	15	62	17	67*	11
CCOC(=O)C1(C)CCCN(C(=O)c2ccc(C)c(F)c2)C1 (stereo unspecified)	x	-16	x	x	x	1
